# Laboratory results published in ChEMBL document CHEMBL5058577, “EUbOPEN Chemogenomics Library 2 (Multiplex)” (2022).
# Tested on: Fibroblast
# Test: Multiplex assay against human fibroblast
# Format: toxicity, cell-based
# Summary of the method: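 Values for tubulin, mitochondrial-mass and membrane-permeability phenotypes are per cents of cells with healthy nuclei. These cells were identified by CellPathfinder machine-learning gating of live cells that had been stained at seeding with Hoechst33342, BioTracker Green Microtubule Cytoskeleton Dye, MitoTracker Red and Annexin V Alexa Fluor 680 and imaged on a CQ1 microscope at 37°C and 5% CO2 after compound addition. The gating first set Hoechst high-intensity objects apart from normal cells, then split normal cells into healthy, pyknosed or fragmented nuclei, and pyknosed cells into mitotic or apoptotic.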
# [1] = 12 h, 1 µM, compound concentration 1 uM, replicate 1
# [2] = 12 h, 1 µM, compound concentration 1 uM, replicate 2
# [3] = 12 h, 10 µM, compound concentration 10 uM, replicate 1
# [4] = 12 h, 10 µM, compound concentration 10 uM, replicate 2
# [5] = 24 h, 1 µM, compound concentration 1 uM, replicate 1
# [6] = 24 h, 1 µM, compound concentration 1 uM, replicate 2
# [7] = 24 h, 10 µM, compound concentration 10 uM, replicate 1
# [8] = 24 h, 10 µM, compound concentration 10 uM, replicate 2
# [9] = 48 h, 1 µM, compound concentration 1 uM, replicate 1
# [10] = 48 h, 1 µM, compound concentration 1 uM, replicate 2
# [11] = 48 h, 10 µM, compound concentration 10 uM, replicate 1
# [12] = 48 h, 10 µM, compound concentration 10 uM, replicate 2
compound,measurement,setting,value
O=S(=O)(c1ccccc1)c1cnc2c(N3CCNCC3)cccc2c1 [INTEPIRDINE],Population Apoptotic (%),[1],50%
same,Population Fragmented Nuclei (%),[1],23%
same,Population Healthy Nuclei (%),[1],67%
same,Population Hoechst High Intensity Objects (%),[1],3%
same,Population Membrane Permeable-Phenotype (%),[1],0%
same,Population Mitochondria Different-Phenotype (%),[1],2%
same,Population Mitotic Cells (%),[1],50%
same,Population Normal (%),[1],96%
same,Population Pyknosed Nuclei (%),[1],9%
same,Population Tubulin-Different-Phenotype (%),[1],26%
same,Total Cell Count,[1],212
same,Population Apoptotic (%),[2],34%
same,Population Fragmented Nuclei (%),[2],28%
same,Population Healthy Nuclei (%),[2],47%
same,Population Hoechst High Intensity Objects (%),[2],4%
same,Population Membrane Permeable-Phenotype (%),[2],7%
same,Population Mitochondria Different-Phenotype (%),[2],7%
same,Population Mitotic Cells (%),[2],65%
same,Population Normal (%),[2],95%
same,Population Pyknosed Nuclei (%),[2],24%
same,Population Tubulin-Different-Phenotype (%),[2],61%
same,Total Cell Count,[2],148
same,Population Apoptotic (%),[3],75%
same,Population Fragmented Nuclei (%),[3],22%
same,Population Healthy Nuclei (%),[3],62%
same,Population Hoechst High Intensity Objects (%),[3],1%
same,Population Membrane Permeable-Phenotype (%),[3],1%
same,Population Mitochondria Different-Phenotype (%),[3],8%
same,Population Mitotic Cells (%),[3],25%
same,Population Normal (%),[3],98%
same,Population Pyknosed Nuclei (%),[3],14%
same,Population Tubulin-Different-Phenotype (%),[3],44%
same,Total Cell Count,[3],138
same,Population Apoptotic (%),[4],61%
same,Population Fragmented Nuclei (%),[4],43%
same,Population Healthy Nuclei (%),[4],40%
same,Population Hoechst High Intensity Objects (%),[4],6%
same,Population Membrane Permeable-Phenotype (%),[4],5%
same,Population Mitochondria Different-Phenotype (%),[4],13%
same,Population Mitotic Cells (%),[4],38%
same,Population Normal (%),[4],93%
same,Population Pyknosed Nuclei (%),[4],16%
same,Population Tubulin-Different-Phenotype (%),[4],68%
same,Total Cell Count,[4],136
same,Population Apoptotic (%),[5],54%
same,Population Fragmented Nuclei (%),[5],16%
same,Population Healthy Nuclei (%),[5],72%
same,Population Hoechst High Intensity Objects (%),[5],5%
same,Population Membrane Permeable-Phenotype (%),[5],2%
same,Population Mitochondria Different-Phenotype (%),[5],4%
same,Population Mitotic Cells (%),[5],45%
same,Population Normal (%),[5],94%
same,Population Pyknosed Nuclei (%),[5],10%
same,Population Tubulin-Different-Phenotype (%),[5],28%
same,Total Cell Count,[5],212
same,Population Apoptotic (%),[6],41%
same,Population Fragmented Nuclei (%),[6],32%
same,Population Healthy Nuclei (%),[6],44%
same,Population Hoechst High Intensity Objects (%),[6],0%
same,Population Membrane Permeable-Phenotype (%),[6],1%
same,Population Mitotic Cells (%),[6],58%
same,Population Normal (%),[6],99%
same,Population Pyknosed Nuclei (%),[6],24%
same,Population Tubulin-Different-Phenotype (%),[6],59%
same,Total Cell Count,[6],151
same,Population Apoptotic (%),[7],40%
same,Population Fragmented Nuclei (%),[7],28%
same,Population Healthy Nuclei (%),[7],65%
same,Population Hoechst High Intensity Objects (%),[7],1%
same,Population Membrane Permeable-Phenotype (%),[7],0%
same,Population Mitochondria Different-Phenotype (%),[7],7%
same,Population Mitotic Cells (%),[7],60%
same,Population Normal (%),[7],98%
same,Population Pyknosed Nuclei (%),[7],6%
same,Population Tubulin-Different-Phenotype (%),[7],50%
same,Total Cell Count,[7],152
same,Population Apoptotic (%),[8],91%
same,Population Fragmented Nuclei (%),[8],39%
same,Population Healthy Nuclei (%),[8],50%
same,Population Hoechst High Intensity Objects (%),[8],4%
same,Population Membrane Permeable-Phenotype (%),[8],3%
same,Population Mitochondria Different-Phenotype (%),[8],15%
same,Population Mitotic Cells (%),[8],8%
same,Population Normal (%),[8],95%
same,Population Pyknosed Nuclei (%),[8],10%
same,Population Tubulin-Different-Phenotype (%),[8],67%
same,Total Cell Count,[8],123
same,Population Apoptotic (%),[9],66%
same,Population Fragmented Nuclei (%),[9],22%
same,Population Healthy Nuclei (%),[9],69%
same,Population Hoechst High Intensity Objects (%),[9],5%
same,Population Membrane Permeable-Phenotype (%),[9],0%
same,Population Mitochondria Different-Phenotype (%),[9],2%
same,Population Mitotic Cells (%),[9],33%
same,Population Normal (%),[9],94%
same,Population Pyknosed Nuclei (%),[9],7%
same,Population Tubulin-Different-Phenotype (%),[9],34%
same,Total Cell Count,[9],213
same,Population Apoptotic (%),[10],52%
same,Population Fragmented Nuclei (%),[10],39%
same,Population Healthy Nuclei (%),[10],45%
same,Population Hoechst High Intensity Objects (%),[10],3%
same,Population Membrane Permeable-Phenotype (%),[10],1%
same,Population Mitotic Cells (%),[10],48%
same,Population Normal (%),[10],96%
same,Population Pyknosed Nuclei (%),[10],15%
same,Population Tubulin-Different-Phenotype (%),[10],54%
same,Total Cell Count,[10],170
same,Population Apoptotic (%),[11],63%
same,Population Fragmented Nuclei (%),[11],23%
same,Population Healthy Nuclei (%),[11],67%
same,Population Hoechst High Intensity Objects (%),[11],3%
same,Population Membrane Permeable-Phenotype (%),[11],1%
same,Population Mitochondria Different-Phenotype (%),[11],15%
same,Population Mitotic Cells (%),[11],36%
same,Population Normal (%),[11],96%
same,Population Pyknosed Nuclei (%),[11],8%
same,Population Tubulin-Different-Phenotype (%),[11],47%
same,Total Cell Count,[11],139
same,Population Apoptotic (%),[12],40%
same,Population Fragmented Nuclei (%),[12],48%
same,Population Healthy Nuclei (%),[12],38%
same,Population Hoechst High Intensity Objects (%),[12],6%
same,Population Membrane Permeable-Phenotype (%),[12],6%
same,Population Mitochondria Different-Phenotype (%),[12],6%
same,Population Mitotic Cells (%),[12],60%
same,Population Normal (%),[12],93%
same,Population Pyknosed Nuclei (%),[12],12%
same,Population Tubulin-Different-Phenotype (%),[12],57%
same,Total Cell Count,[12],125
